Data from ChEMBL document CHEMBL2417505, “Discovery of 7-azaindole based anaplastic lymphoma kinase (ALK) inhibitors: wild type and mutant (L1196M) active compounds with unique binding mode” (Bioorg Med Chem Lett, 2013).

How the values were obtained:
[1] = organism: Homo sapiens; test: Selectivity ratio of IC50 for aurora A kinase (unknown origin) to IC50 for human recombinant ALK
[2] = target: ALK tyrosine kinase receptor (Homo sapiens, UniProt Q9UM73, L1196M); test: Inhibition of human ALK L1196M mutant after 30 mins by TR-FRET assay
Chain of ALK tyrosine kinase receptor (Homo sapiens, UniProt Q9UM73, L1196M) (Q9UM73 19-1620 L1196M limits assumed): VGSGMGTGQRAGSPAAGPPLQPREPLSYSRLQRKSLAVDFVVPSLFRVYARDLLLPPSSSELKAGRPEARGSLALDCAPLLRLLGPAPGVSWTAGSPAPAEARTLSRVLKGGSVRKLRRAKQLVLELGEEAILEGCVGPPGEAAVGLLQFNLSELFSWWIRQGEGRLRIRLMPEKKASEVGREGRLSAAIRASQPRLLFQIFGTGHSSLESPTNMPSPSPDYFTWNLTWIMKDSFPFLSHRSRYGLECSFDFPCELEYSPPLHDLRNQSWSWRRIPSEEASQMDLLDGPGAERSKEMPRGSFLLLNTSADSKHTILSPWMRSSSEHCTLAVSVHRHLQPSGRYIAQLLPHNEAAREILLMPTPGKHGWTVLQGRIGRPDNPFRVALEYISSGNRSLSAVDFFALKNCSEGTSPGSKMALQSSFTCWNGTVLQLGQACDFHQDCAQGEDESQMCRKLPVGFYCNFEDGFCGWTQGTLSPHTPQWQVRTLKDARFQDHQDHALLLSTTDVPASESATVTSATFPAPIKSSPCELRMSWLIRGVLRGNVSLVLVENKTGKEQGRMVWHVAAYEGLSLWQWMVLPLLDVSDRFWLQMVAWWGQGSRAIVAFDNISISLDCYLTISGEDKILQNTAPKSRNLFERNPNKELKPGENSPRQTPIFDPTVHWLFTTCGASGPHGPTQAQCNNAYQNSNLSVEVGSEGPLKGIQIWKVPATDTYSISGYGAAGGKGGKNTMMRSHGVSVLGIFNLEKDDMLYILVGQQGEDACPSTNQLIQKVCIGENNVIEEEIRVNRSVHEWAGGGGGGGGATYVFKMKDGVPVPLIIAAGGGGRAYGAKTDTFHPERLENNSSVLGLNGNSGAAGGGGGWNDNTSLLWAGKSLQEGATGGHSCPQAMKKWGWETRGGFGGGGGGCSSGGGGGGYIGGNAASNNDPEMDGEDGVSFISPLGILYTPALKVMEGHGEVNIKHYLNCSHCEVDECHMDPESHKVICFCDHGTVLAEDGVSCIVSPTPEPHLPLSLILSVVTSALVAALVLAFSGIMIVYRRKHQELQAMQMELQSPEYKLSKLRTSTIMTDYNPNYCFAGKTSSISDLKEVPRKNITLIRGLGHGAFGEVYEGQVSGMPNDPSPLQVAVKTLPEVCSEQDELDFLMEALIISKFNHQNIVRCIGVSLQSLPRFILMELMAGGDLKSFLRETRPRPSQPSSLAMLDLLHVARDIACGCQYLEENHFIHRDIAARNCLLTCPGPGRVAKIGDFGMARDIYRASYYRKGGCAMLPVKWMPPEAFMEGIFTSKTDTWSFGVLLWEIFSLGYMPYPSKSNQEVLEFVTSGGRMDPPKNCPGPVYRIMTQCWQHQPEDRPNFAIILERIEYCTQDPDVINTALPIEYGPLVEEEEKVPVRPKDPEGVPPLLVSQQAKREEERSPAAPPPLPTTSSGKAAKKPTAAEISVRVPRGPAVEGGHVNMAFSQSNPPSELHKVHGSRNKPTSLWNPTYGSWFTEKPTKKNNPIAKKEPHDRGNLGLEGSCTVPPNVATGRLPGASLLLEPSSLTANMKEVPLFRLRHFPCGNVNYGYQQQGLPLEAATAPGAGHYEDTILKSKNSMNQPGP
In short: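 L1196M mutant ALK enzyme run in TR-FRET as for wild type (HEPES pH 7.1 buffer, ULight poly-GT substrate, Eu anti-phosphotyrosine detection, 30 min reaction) but with 0.5µM ATP; IC50.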

[3] = target: T1, ALK tyrosine kinase receptor (Homo sapiens, UniProt Q9UM73); test: Inhibition of wild type human recombinant ALK after 30 mins by TR-FRET assay
Target sequence in this assay (Q9UM73 whole entry): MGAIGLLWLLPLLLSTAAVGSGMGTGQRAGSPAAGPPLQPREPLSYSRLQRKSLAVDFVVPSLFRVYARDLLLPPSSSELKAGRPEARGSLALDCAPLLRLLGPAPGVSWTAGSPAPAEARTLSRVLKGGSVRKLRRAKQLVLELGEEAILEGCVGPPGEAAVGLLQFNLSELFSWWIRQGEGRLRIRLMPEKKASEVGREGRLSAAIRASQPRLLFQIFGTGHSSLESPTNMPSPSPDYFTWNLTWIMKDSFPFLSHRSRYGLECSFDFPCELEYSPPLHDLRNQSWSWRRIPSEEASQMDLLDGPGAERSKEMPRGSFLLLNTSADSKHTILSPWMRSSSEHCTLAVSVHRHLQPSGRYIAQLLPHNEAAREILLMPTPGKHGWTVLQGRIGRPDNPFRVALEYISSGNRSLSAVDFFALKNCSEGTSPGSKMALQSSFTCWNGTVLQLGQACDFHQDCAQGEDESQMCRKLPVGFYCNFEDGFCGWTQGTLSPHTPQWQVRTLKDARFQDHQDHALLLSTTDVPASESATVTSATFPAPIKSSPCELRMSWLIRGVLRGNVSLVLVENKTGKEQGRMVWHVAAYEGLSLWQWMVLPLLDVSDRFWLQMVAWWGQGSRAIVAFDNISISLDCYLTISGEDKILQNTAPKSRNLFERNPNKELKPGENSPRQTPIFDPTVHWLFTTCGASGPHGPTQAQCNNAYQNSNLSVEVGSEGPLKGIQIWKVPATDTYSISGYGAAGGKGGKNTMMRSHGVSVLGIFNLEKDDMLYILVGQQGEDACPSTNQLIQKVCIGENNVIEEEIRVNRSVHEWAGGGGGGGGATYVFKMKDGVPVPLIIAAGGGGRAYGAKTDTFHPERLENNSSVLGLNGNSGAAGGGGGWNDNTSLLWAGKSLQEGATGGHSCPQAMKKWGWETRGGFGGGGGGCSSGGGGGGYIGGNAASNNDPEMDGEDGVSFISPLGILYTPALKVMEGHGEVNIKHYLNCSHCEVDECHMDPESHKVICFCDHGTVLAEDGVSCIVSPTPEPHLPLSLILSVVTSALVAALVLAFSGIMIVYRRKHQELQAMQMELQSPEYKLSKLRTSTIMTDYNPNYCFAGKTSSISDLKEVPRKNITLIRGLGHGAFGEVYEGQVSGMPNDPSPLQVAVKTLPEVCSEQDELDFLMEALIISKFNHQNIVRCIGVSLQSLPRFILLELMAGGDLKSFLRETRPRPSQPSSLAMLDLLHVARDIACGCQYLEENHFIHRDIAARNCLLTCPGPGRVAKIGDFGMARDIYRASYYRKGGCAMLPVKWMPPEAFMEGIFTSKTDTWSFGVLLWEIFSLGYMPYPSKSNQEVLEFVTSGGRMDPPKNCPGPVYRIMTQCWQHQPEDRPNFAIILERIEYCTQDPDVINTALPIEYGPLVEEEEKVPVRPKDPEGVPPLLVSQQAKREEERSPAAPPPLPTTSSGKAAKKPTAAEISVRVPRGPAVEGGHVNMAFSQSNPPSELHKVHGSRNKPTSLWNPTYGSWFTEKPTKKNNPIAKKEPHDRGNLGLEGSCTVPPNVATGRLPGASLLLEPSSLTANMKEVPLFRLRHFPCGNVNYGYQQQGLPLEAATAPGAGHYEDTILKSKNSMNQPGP

[4] = target: T2, Aurora kinase A (Homo sapiens) (UniProt O14965); test: Inhibition of aurora A kinase (unknown origin) at 100 nM
T2 sequence (whole entry): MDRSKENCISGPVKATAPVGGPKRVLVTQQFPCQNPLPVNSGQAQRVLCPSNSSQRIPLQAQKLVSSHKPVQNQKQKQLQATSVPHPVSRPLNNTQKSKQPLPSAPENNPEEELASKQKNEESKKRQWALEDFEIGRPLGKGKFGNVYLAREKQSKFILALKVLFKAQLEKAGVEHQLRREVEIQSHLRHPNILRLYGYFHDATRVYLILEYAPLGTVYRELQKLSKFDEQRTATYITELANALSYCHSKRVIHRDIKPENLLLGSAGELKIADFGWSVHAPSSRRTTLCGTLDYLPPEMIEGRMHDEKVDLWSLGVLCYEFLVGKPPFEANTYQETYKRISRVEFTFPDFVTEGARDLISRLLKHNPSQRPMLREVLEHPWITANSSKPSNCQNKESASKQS

[5] = target: Macrophage-stimulating protein receptor (Homo sapiens) (UniProt Q04912); test: Inhibition of RON (unknown origin) at 100 nM
[6] = target: Cyclin-dependent kinase 2 (Homo sapiens) (UniProt P24941); test: Inhibition of CDK2 (unknown origin) at 100 nM
[7] = target: Hepatocyte growth factor receptor (Homo sapiens) (UniProt P08581); test: Inhibition of c-Met (unknown origin) at 100 nM
[8] = target: Vascular endothelial growth factor receptor 2 (Homo sapiens) (UniProt P35968); test: Inhibition of KDR (unknown origin) at 100 nM
[9] = target: Fibroblast growth factor receptor 1 (Homo sapiens) (UniProt P11362); test: Inhibition of FGFR1 (unknown origin) at 100 nM
Chain of Fibroblast growth factor receptor 1 (Homo sapiens) (P11362 22-822 limits assumed): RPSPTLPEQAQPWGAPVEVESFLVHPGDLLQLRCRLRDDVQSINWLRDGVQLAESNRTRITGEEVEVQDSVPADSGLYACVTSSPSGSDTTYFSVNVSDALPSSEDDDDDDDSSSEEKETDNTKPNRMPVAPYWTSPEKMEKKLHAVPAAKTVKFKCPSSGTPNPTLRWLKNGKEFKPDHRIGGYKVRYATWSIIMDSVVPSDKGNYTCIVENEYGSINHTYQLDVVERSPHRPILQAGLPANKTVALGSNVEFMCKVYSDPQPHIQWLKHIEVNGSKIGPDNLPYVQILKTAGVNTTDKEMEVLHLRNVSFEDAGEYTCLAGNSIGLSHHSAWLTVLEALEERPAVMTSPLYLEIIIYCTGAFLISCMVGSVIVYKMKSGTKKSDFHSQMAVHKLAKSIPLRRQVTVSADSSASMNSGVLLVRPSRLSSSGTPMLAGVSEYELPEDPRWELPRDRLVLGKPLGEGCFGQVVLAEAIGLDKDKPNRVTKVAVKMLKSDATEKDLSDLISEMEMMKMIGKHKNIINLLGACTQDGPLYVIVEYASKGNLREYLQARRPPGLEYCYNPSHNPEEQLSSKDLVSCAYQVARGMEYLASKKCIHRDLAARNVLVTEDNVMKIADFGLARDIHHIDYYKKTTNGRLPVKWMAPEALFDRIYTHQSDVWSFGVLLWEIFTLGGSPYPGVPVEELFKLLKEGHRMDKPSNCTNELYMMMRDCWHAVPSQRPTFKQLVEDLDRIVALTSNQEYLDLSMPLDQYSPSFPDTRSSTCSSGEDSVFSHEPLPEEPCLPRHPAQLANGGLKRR

[10] = system: KARPAS-299; test: Cytotoxicity against human KARPAS299 cells after 72 hrs by XTT assay; format: functional, cell-based; settings: KARPAS-299, 72 h
[11] = target: T1, ALK tyrosine kinase receptor; test: Inhibition of ALK in human KARPAS299 cells assessed as phosphorylated Stat3 level after 6 hrs by Western blotting analysis; format: cell-based, KARPAS-299
In short: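 Karpas 299 cells (4 × 10^5) treated 6 h at set concentrations, with crizotinib at 10 μM as positive control; lysed in RIPA, 30 µg lysate run on 10% SDS-PAGE, PVDF blot probed for phospho-Stat3 (Tyr705) and total Stat3; ECL detection; IC50 from blot densitometry.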
Target sequence in this assay (Q9UM73 whole entry): as the sequence (Q9UM73 whole entry) above

[12] = target: T1, ALK tyrosine kinase receptor; test: Inhibition of ALK in human KARPAS299 cells assessed as phosphorylated ALK level; settings: for inhibition: KARPAS-299

Row | Ratio IC50 [1] | IC50 [2] [nM] | IC50 [3] [nM] | inhibition [4] [%] | inhibition [5] [%] | inhibition [6] [%] | inhibition [7] [%] | inhibition [8] [%] | inhibition [9] [%] | IC50 [11] [nM] | IC50 [12] [nM] | inhibition [12] | Structure (SMILES) | IC50 [10] [nM]
1 | 6 | 56 | 6 |  |  |  |  |  |  |  |  |  | Cc1nn(Cc2cccc(F)c2)cc1-c1c[nH]c2ncc(-c3cnn(C)c3)cc12 | 
2 |  | 141 | 90 | 84 | 21 | 41 | 7 | 28 | 14 |  |  |  | Cn1cc(-c2cnc3[nH]cc(-c4cnn(Cc5ccccc5)c4)c3c2)cn1 | 3000
3 |  | 465 | 247 | 84 |  |  |  |  |  |  |  |  | Cn1cc(-c2cnc3[nH]cc(-c4cnn(Cc5cccc(C(F)(F)F)c5)c4)c3c2)cn1 | 1010
4 |  | 200 | 41 | 93 |  |  |  |  |  |  |  |  | Cn1cc(-c2cnc3[nH]cc(-c4cnn(Cc5cccc(O)c5)c4)c3c2)cn1 | 3360
5 |  | 379 | 84 | 84 |  |  |  |  |  | 986 | 3300 | Dose-dependent effect | Cn1cc(-c2cnc3[nH]cc(-c4cnn(Cc5ccc(F)c(F)c5)c4)c3c2)cn1 | 2260
6 |  | 223 | 85 | 64 |  |  |  |  |  |  |  |  | Cn1cc(-c2cnc3[nH]cc(-c4cnn(Cc5ccccc5F)c4)c3c2)cn1 | 2090
7 |  | 256 | 70 | 74 |  |  |  |  |  | 3010 | 3910 | Dose-dependent effect | Cn1cc(-c2cnc3[nH]cc(-c4cnn(Cc5ccc(F)cc5)c4)c3c2)cn1 | 1780
8 | 2 | 35 | 5.6 | 84 |  |  |  |  |  | 138 | 219 | Dose-dependent effect | Cn1cc(-c2cnc3[nH]cc(-c4cnn(Cc5cccc(F)c5)c4)c3c2)cn1 | 466
9 |  |  | 70 |  |  |  |  |  |  |  |  |  | Cn1cc(-c2cnc3[nH]cc(-c4cnn(Cc5cccc([N+](=O)[O-])c5)c4)c3c2)cn1 | 1850
10 |  | 47 | 6 | 74 |  |  |  |  |  |  |  |  | Cn1cc(-c2cnc3[nH]cc(-c4cnn(Cc5cc(F)cc(F)c5)c4)c3c2)cn1 | 664
11 |  | 143 | 30 | 87 |  |  |  |  |  | 986 | 3120 | Dose-dependent effect | Cn1cc(-c2cnc3[nH]cc(-c4cnn(Cc5cccc(Cl)c5)c4)c3c2)cn1 | 855
12 | 30 | 310 | 26 |  |  |  |  |  |  |  |  |  | Cc1nn(Cc2cc(F)cc(F)c2)c(C)c1-c1c[nH]c2ncc(-c3cnn(C)c3)cc12 | 
13 |  |  | 28 |  |  |  |  |  |  |  |  |  | Cn1cc(-c2cnc3[nH]cc(-c4cnn(Cc5cccc(N)c5)c4)c3c2)cn1 | 3630
14 |  | 150 | 32 | 85 |  |  |  |  |  |  |  |  | Cn1cc(-c2cnc3[nH]cc(-c4cnn(Cc5cccc(C#N)c5)c4)c3c2)cn1 | 1610
15 |  | 811 | 98 |  |  |  |  |  |  |  |  |  | Cn1cc(-c2cnc3[nH]cc(-c4cnn(Cc5cccc(C(=O)O)c5)c4)c3c2)cn1 | > 10000
16 | 3 | 428 | 63 |  |  |  |  |  |  |  |  |  | Cc1nn(Cc2cc(F)ccc2F)c(C)c1-c1c[nH]c2ncc(-c3cnn(C)c3)cc12 | 
17 |  | 124 | 29 | 75 |  |  |  |  |  | 1590 | 900 | Dose-dependent effect | Cn1cc(-c2cnc3[nH]cc(-c4cnn(Cc5cc(F)ccc5F)c4)c3c2)cn1 | 1200
18 | 11 | 275 | 31 |  |  |  |  |  |  |  |  |  | Cc1nn(Cc2cccc(F)c2)c(C)c1-c1c[nH]c2ncc(-c3cnn(C)c3)cc12 | 
